Source: PubChem BioAssay
pPAFAH inh: pPAFAH enzyme inhibitors, primary screen, biochemical, fluorescence polarization, human | Platelet-activating factor acetylhydrolase (Homo sapiens), Q13093 | recombinant pPAFAH, FP-rhodamine probe fluorescence polarization | inhibition, % at 3.39 µM | actives 1.5% (n = 330,000);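 active = inhibition above the mean inhibition across the screen plus 3 SD, cut at about 25% in these data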;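 note: inhibitors block binding of the rhodamine activity-based probe so polarization drops; 0% = enzyme with DMSO and 100% = wells lacking pPAFAH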
Target sequence (Q13093 whole entry, looked up): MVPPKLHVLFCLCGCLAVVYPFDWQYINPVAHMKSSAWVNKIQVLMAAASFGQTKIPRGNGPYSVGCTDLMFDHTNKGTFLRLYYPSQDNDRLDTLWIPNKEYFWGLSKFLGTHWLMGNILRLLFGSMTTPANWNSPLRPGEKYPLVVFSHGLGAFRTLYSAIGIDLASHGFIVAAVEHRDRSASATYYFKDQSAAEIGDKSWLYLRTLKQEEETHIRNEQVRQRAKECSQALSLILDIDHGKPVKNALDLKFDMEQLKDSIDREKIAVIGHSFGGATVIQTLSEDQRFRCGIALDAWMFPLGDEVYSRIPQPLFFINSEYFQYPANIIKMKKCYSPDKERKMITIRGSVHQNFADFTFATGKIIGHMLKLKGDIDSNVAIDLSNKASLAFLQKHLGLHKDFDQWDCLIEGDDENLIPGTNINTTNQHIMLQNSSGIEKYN
PAFAH2 inh: PAFAH2 enzyme inhibitors, primary screen, biochemical, fluorescence polarization, human | actives 0.99% (n = 340,000) | Platelet-activating factor acetylhydrolase 2, cytoplasmic (Homo sapiens), Q99487 | AID 492956, 2010 | recombinant PAFAH2, FP-rhodamine activity probe | inhibition, % at 3.39 µM;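 active = inhibition above the mean over all tested compounds plus 3 SD, cut at about 30% in these data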;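 note: inhibitors block probe labeling of enzyme so polarization drops; 0% = enzyme with DMSO and 100% = wells lacking PAFAH2 protein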
PAFAH1B2 FP inh: PAFAH1B2 enzyme inhibitors, primary screen, biochemical, fluorescence polarization, human. Platelet-activating factor acetylhydrolase IB subunit alpha2 (Homo sapiens), P68402. recombinant PAFAH1B2, FP-rhodamine activity probe. inhibition, % at 3.39 µM. actives 1.2% (n = 340,000). AID 492953, 2010;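 active = inhibition above the mean of all tested compounds plus 3 SD, cut at about 24% in these data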;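 note: 0% = enzyme with DMSO and 100% = wells lacking PAFAH1B2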
ABHD4 inh: ABHD4 inhibitors, primary screen, biochemical, fluorescence polarization, mouse; inhibition, % at 8.92 µM; purified mABHD4, FP-Rh probe fluorescence polarization; actives 0.54% (n = 370,000); AID 720543, 2013; (Lyso)-N-acylphosphatidylethanolamine lipase (Mus musculus), Q8VD66;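 active = inhibition exceeding the mean over every tested compound plus 3 SD, cut at about 30% in these data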;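 note: 0% = plate median of compound wells and 100% = S159A mutant with DMSO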
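Test system: mABHD4 protein | Buffer or medium: HEPES pH 7.0 buffer, 150 mM NaCl, 0.01% Pluronic F-127 | Probe or stimulus: FP-Rh fluorescent activity-based probe, added after compound pre-incubation | Timing: Pre-incubation 45 min, probe exposure 60 min, at 25 °C | Technique: Fluorescence polarization, excitation 525 nm, emission 598 nm, BODIPY TMR filters | Repeats: Single well per compound (singlicate)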
HTRA1 inhibitor: HTRA1 serine protease inhibitors, primary screen, biochemical, fluorescence polarization, HTS | Q92743 | recombinant HTRA1, FP-rhodamine activity-based probe | inhibition, % at 5.96 µM | actives 0.5% (n = 340,000) | AID 504803, 2011; in the data active = inhibition above about 36%;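 note: 0% = enzyme with DMSO and 100% = wells lacking enzyme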
PAFAH1B3 inh: PAFAH1B3 enzyme inhibitors, primary screen, biochemical, fluorescence polarization, human. actives 0.28% (n = 340,000). inhibition, % at 3.39 µM. recombinant PAFAH1B3, FP-rhodamine probe. Platelet-activating factor acetylhydrolase IB subunit alpha1 (Homo sapiens), Q15102. AID 492972, 2010;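 active = inhibition above the screen-wide average of all tested compounds plus 3 SD, cut at about 25% in these data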;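 note: 0% = enzyme with DMSO only and 100% = wells lacking PAFAH1B3 protein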
Target sequence (Q15102 whole entry, looked up): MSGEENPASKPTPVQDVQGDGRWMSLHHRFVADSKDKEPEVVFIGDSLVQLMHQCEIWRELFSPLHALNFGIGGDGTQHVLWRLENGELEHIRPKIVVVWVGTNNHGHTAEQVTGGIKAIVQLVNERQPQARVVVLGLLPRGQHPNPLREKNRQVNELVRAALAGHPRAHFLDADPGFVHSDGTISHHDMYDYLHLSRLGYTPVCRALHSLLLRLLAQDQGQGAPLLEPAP
PAFAH2 confirm: PAFAH2 enzyme inhibitors, confirmation, biochemical, fluorescence polarization, human; shares compounds with PAFAH2 inh; recombinant PAFAH2, FP-rhodamine activity probe; inhibition, % at 3.39 µM; actives 65% (n = 2,300); AID 493030, 2011;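 active = mean inhibition over three repeats above a set limit taken from the earlier primary screen, cut at about 30% in these data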;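 note: inhibitor blocks binding of rhodamine activity probe so polarization falls; 0% = enzyme with DMSO and 100% = wells lacking PAFAH2 protein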
* marks the source's active call; other numbers are inactive results; · = no result shown. Sampled rows, rich in hits. Any-hit rate of the full collection: about 2.8%.

SMILES	pPAFAH inh	PAFAH2 inh	PAFAH1B2 FP inh	ABHD4 inh	HTRA1 inhibitor	PAFAH1B3 inh	PAFAH2 confirm
CC(=O)c1c(C)[nH]c(C(=O)OCC(=O)N2CCc3ccccc32)c1C	-1.6	44.1*	-2.4	-1.5	-6.8	-6.8	27.4
COC(=O)[C@]12C[C@H](CC(=O)NCCCCc3ccccc3)C(=O)N(Cc3ccco3)C1=C[C@H](COCc1ccccc1)O[C@@H]2C	·	·	·	-4.4	·	·	·
O=c1c(O[C@H]2O[C@@H](CO)[C@H](O)[C@@H](O)[C@@H]2O)c(-c2ccc(O)cc2)oc2cc(O)cc(O)c12	-2.7	1.6	3.4	-8.3	12.6	1.8	·
Cc1ccc(N2CCN(/N=C\c3cccnc3)CC2)cc1	·	·	·	10.8	·	·	·
O=C(COC(=O)c1cc(Br)ccc1O)Nc1ccc2c(c1)OCO2	4.7	36.8*	2.3	5.5	-2.4	-1.4	17.7
COc1ccc(C(=O)OCC(=O)NC(=O)NC2CCCC2)cc1OC	-3.2	30.0*	-3.7	0.0	10.7	9.0	26.8
COc1cc(OC)cc(-c2nnc(Nc3nc4c(F)cccc4s3)o2)c1	24.0	35.8*	11.2	9.2	3.0	13.4	30.9*
CSc1ncccc1C(=O)OCC(=O)NC1CCCCC1	2.4	38.0*	-3.6	-1.2	9.4	-5.8	36.5*
O=C1CCCN1C(=O)CSc1nnnn1-c1ccccc1	1.9	36.7*	11.7	3.0	3.2	5.7	30.7*
N#Cc1c(N)oc(-c2ccco2)c1-c1ccco1	21.3	16.9	4.5	14.4	6.8	2.8	·
C=CCNC(=O)c1onc(CSc2ccc(C)c(C)c2)c1C(=O)O	-1.4	2.7	4.9	-1.7	-6.5	11.0	·
O=C(COC(=O)/C=C/c1cccc(Cl)c1)Nc1cccc(S(=O)(=O)NC2=NCCC2)c1	0.2	24.8	1.1	-14.7	-10.2	-2.2	·
O=C(COC(=O)c1ccco1)Nc1ccccc1[N+](=O)[O-]	-0.1	40.6*	3.0	-7.8	-1.6	2.1	28.1
COCCNC(=O)COC(=O)c1ccc(OCC(=O)Nc2ccccc2OC)c(OC)c1	1.4	32.2*	2.7	-5.8	1.9	11.9	19.4
Oc1ccc(/C=N/NC(=S)Nc2cccnc2)c(O)c1	-3.9	22.8	9.7	17.6	14.1	-1.7	·
CCC(CO)Oc1cc(NC(=O)Cc2ccccc2F)c2ncn(C(C)C)c2c1 (stereo unspecified)	18.7	40.4*	6.3	1.9	-3.0	8.5	20.1
COc1ccc(/C=C2\N=C(c3c(-c4ccccc4)noc3C)OC2=O)cc1OC	1.8	33.5*	1.3	8.1	9.9	7.4	14.1
O=C(NCCc1ccccc1)OCc1cn(Cc2ccc(C(F)(F)F)cc2)nn1	·	·	·	5.3	·	·	·
CCCCNC(=O)NS(=O)(=O)c1ccc(NC(=O)CSc2ncnc3scc(-c4ccc(C)cc4)c23)cc1	·	·	·	-56.7	·	·	·
Brc1ccc(-c2nn3c(-c4ccccc4)nnc3s2)o1	·	·	·	0.3	·	·	·
COc1ccc(CCNC(=O)COC(=O)C23CC4CC(CC(Br)(C4)C2)C3)cc1	4.0	2.6	19.4	-3.2	-4.1	3.6	·
Cc1ccc(S(=O)(=O)N(C)C)cc1NC(=O)COC(=O)/C=C/c1ccc2c(c1)OCO2	2.8	56.9*	-2.1	-2.1	-5.0	-0.2	47.3*
O=C(NC1CCCCN(Cc2ccc(Cl)cc2)C1=O)c1cccc2nsnc12 (stereo unspecified)	·	·	·	2.1	·	·	·
Cc1c(Cl)cnc(NC(=O)COC(=O)c2ccc3c(c2)OCO3)c1Cl	8.4	50.3*	2.7	10.6	3.4	8.3	29.8*
COC(=O)c1cc(COC(=O)c2ccc(OC)c(S(=O)(=O)N3CCCC3)c2)oc1C	·	40.8*	2.1	-4.7	1.1	8.2	23.1
SMILES	pPAFAH inh	PAFAH2 inh	PAFAH1B2 FP inh	ABHD4 inh	HTRA1 inhibitor	PAFAH1B3 inh	PAFAH2 confirm
CC(NC(=O)COC(=O)/C=C/c1ccco1)c1ccccc1 (stereo unspecified)	1.1	49.2*	5.8	1.7	3.3	1.2	37.6*
CN(C)c1ccc(NC(=O)NC2CCCCN(Cc3cccc(Cl)c3)C2=O)cc1 (stereo unspecified)	·	·	·	10.8	·	·	·
CCOc1ncccc1C(=O)OCC(=O)NCc1cccs1	15.2	39.5*	3.3	0.4	3.7	5.8	27.0
O=C(COC(=O)c1ccc(F)cc1F)Nc1cccc(S(=O)(=O)N2CCOCC2)c1	·	33.8*	2.6	-7.0	1.7	-8.4	34.7*
O=C1c2ccccc2C(=O)N1OCCCN1C(=O)c2ccccc2S1(=O)=O	·	3.5	3.0	2.8	-12.0	2.1	·
O=C(CCc1ccccc1)N[C@H]1[C@H](OCc2ccccc2)CCC[C@@]12C(=O)N(Cc1ccccc1)c1ccc(-c3cnccn3)cc12	·	·	·	-15.5	·	·	·
COCCNc1cc(N)c([N+](=O)[O-])cc1[N+](=O)[O-]	-4.6	5.9	0.8	1.0	-1.4	6.7	·
O=C(COC(=O)c1ccc([N+](=O)[O-])cc1)NC1CCCC1	13.8	5.8	-3.1	1.8	-0.3	7.7	·
Cc1ccc(C(=O)OCC(=O)Nc2ccc3c(c2)OCO3)o1	5.9	62.0*	3.9	3.1	-4.5	7.8	60.1*
c1ccc(CSc2nnc(-c3ccco3)n2Cc2ccco2)cc1	9.5	8.3	5.0	-1.2	-6.5	0.0	·
Cc1ccc(CSc2nnc(-c3cccs3)o2)cc1C	·	·	·	-4.8	·	·	·
Cc1cc(C(=O)OCC(=O)Nc2ccccc2C#N)c(C)o1	·	43.2*	1.4	-2.3	2.3	1.6	32.1*
COc1ccc(C(=O)OCC(=O)N2CCc3ccccc3C2)cc1OC	5.0	53.4*	5.6	4.2	-1.4	5.5	44.6*
COC(=O)[C@@H]1N=C(c2ccc(OC)cc2)O[C@]12C(=O)N(Cc1cn(Cc3ccccc3)nn1)c1cccc(Cl)c12	·	·	·	-6.2	·	·	·
O=C(COC(=O)/C=C/c1ccc(OC(F)F)cc1)Nc1cccc(S(=O)(=O)N2CCOCC2)c1	2.2	53.1*	-1.7	-14.9	-12.9	9.2	39.7*
O=C(c1ccc(S(=O)(=O)Nc2ccccc2)cc1)N1CCCC1	17.1	-0.3	0.6	1.2	0.9	4.1	·
COc1nc(OC)nc(N2CCC(C(=O)N(C)Cc3ccccc3F)CC2)n1	·	·	·	1.7	·	·	·
